# S1P3 agonist – activates the human S1P3 receptor; Q99500; S1P3 NFAT-BLA reporter cells, agonism, FRET ratio; relative to 1 µM S1P, basal subtracted; activation, % at 4.5 µM; 60,000 tested, 0.1% active;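 active = activation above the screen-wide mean plus 3 SD, cut at about 4.5% in these data, passing the limit was not always enough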
#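 Benchmarks: high control 1 µM S1P / System: stable CHO line with human S1P3, Gα16, NFAT-BLA reporter / Dosing: single compound concentration, 4.5 µM final / Timing: 4 h compound at 37 °C, 2 h substrate at RT / Measured by: FRET β-lactamase substrate fluorescence, excitation 405 nm, 460/535 nm emission ratio, background-subtracted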
# M1 ag – activates the M1 muscarinic receptor. CHO-M1 cells, Fluo-4 calcium fluorescence, agonist mode; active compounds read high. 64,000 tested, 3% active. B-score at 10 µM;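 active = fluorescence rise, raw or as B-score row- and column-corrected plate score, outside the 99.7% band of its plate's samples, either direction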
# Jurkat viability – reduces viability or proliferation of Jurkat cells. Jurkat E6.1 viability, ATP luminescence, 48 h. inhibition, % at 4 µM. 56,000 tested, 1.2% active;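 active = inhibition above the mean inhibition of all tested compounds plus 3 SD, cut at about 28% in these data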
# JNK3 blocker – blocks human JNK3 kinase activity; P53779; purified JNK3 kinase activity, HTS; inhibition, % at 8 µM; 60,000 tested, 0.61% active; AID 746; in the data active = inhibition above about 17%;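 note: 0% = DMSO and 100% = reference inhibitor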
# S1P1 ag pot – S1P1 (human) agonism or agonism potentiation; AID 449; 56,000 tested, 0.57% active; activation, % at 9.5 µM; S1P1 CRE-bla cells, forskolin, beta-lactamase FRET, potentiator mode; S1P1 agonist co-added at EC20, 2 nM; 100% = saturating reference agonist, 0% = basal; P21453;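 active = activation above a cutoff set at the mean activation of all tested compounds plus 3 SD, cut at about 54% in these data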;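 note: forskolin at 4 µM as EC80 and the EC20 agonist is SEW2871; 100% = SEW2871 at its EC100 plus forskolin at EC80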
# Target sequence (P21453 whole entry, looked up): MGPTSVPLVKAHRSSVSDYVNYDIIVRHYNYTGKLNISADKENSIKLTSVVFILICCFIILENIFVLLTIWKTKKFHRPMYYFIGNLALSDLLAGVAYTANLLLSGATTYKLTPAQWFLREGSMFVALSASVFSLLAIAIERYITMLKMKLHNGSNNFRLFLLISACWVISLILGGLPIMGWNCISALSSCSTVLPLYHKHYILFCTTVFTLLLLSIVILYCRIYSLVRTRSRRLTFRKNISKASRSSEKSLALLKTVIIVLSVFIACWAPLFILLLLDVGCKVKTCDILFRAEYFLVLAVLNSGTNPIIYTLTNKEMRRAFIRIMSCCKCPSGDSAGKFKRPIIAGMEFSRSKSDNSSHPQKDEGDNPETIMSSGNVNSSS
# M1 antag – M1 muscarinic receptor (rat) antagonism; P08482; CHO-M1 cells, Fluo-4 calcium, ACh EC80 antagonist mode; active compounds read low; B-score at 10 µM; 64,000 tested, 3.4% active;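 active = calcium fluorescence response, raw or row-and-column corrected B-score, differing from the plate sample mean either way at a set confidence level, mostly lower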
# * marks the source's active call; other numbers are inactive results; · = not tested or not shown. This is a sample that favours compounds with a hit; in the whole collection about 7.4% have one here.
SMILES,S1P3 agonist,M1 ag,Jurkat viability,JNK3 blocker,S1P1 ag pot,M1 antag
Cc1noc(C)c1S(=O)(=O)N(CC(=O)Nc1ccc2c(c1)OCO2)c1ccc(C(C)C)cc1,-1.6,0.278,7.8,1.3,79.2*,0.44
Cc1nn(-c2ccc(Cl)cc2)c2sc(C(=O)N3CCN(c4ccccn4)CC3)cc12,-1.2,-0.157,0.2,-1.9,-4.7,-0.0214
COc1ccc(CNC(=O)C2COc3ccccc3O2)c(OC)c1 (stereo not drawn),-0.2,0.0452,6.0,-8.3,-5.1,-0.359
CCCCSc1nc2c(cnn2-c2ccc(C)c(C)c2)c(=O)[nH]1,0.4,0.642,8.8,-1.2,-26.9,0.264
CCOc1ccc(C(=O)Nc2ccc(Cl)cn2)cc1Cl,-1.2,-0.931,10.3,6.4,72.7*,-0.766
CCCCCCn1ccc(=N)cc1,-1.1,0.742,40.9*,-6.3,14.8,-1.33
CCOC(=O)N1CCN(C(=O)CS(=O)(=O)c2cn(Cc3ccc(F)cc3)c3ccccc23)CC1,-1.3,0.462,4.2,2.8,4.8,-1.53
Cn1c(=O)c2c(SCC(=O)N3CCN(c4ccccc4)CC3)nc(C3CC3)nc2n(C)c1=O,-0.7,4.79*,-15.7,5.9,-14.6,-2.28*
COC(=O)c1sccc1NC(=O)CN1CCN(c2ccc(F)cc2)CC1,0.5,0.00544,4.2,46.5*,-6.7,0.599
COc1cccc(C2=CC(c3cccc(OC)c3OC(F)F)n3nnnc3N2)c1 (stereo not drawn),-0.4,-0.78,6.8,-5.1,48.0,0.315
Cc1nn(-c2ccc(Cl)cc2)c2sc(C(=O)N3CCN(C(=O)c4ccco4)CC3)cc12,·,2.76*,·,·,·,0.207
CCCC(c1nnnn1C1CCCC1)N1CCN(c2ccccc2F)CC1 (stereo not drawn),-0.8,-0.305,-8.5,-1.5,1.0,0.0157
COc1ccc(CCNCc2csc3nc4ccccc4n23)cc1OC,-1.2,0.0387,46.0*,2.2,46.5,0.422
Cc1ccc2c(c1)[nH]c1c(N3CCN(Cc4ccc5c(c4)OCO5)CC3)ncnc12,-2.3,3.35*,9.5,2.3,32.6,-2.03
N#CCCSc1ncnc2c1oc1ccccc12,0.0,-0.236,-4.9,27.8*,-18.5,-1.15
NC(=O)C1CCN(C(=O)N2c3ccccc3Sc3ccccc32)CC1,-0.6,-0.583,-1.4,-6.6,6.0,-1.02
O=C(CSc1ncnc2c1oc1ccccc12)N1CCCc2ccccc21,0.4,1.8,0.3,3.2,64.9*,-2.27
Cc1oc2ccc(OCC(N)=O)cc2c1C(=O)OC(C)C,-1.1,-0.0917,0.3,31.6*,17.2,1.59
O=C(Nc1nnc(-c2ccccc2Cl)o1)c1cccnc1,-0.5,-0.306,8.2,10.6,9.6,-0.038
COCCn1c(SCc2ccc(C(=O)OC)o2)nc2cc(Cl)ccc2c1=O,-0.2,0.64,-2.0,-1.9,-15.1,-0.375
CCC(=O)c1ccc(OCC(=O)Nc2nn3cnnc3s2)cc1,·,0.599,·,·,·,-0.0425
C=CCc1cccc2cc(C(=O)N(CC)CC)c(=O)oc12,-1.4,1.44,-0.2,10.0,-16.2,0.64
CCc1ccc(NS(=O)(=O)c2cc(OC)ccc2OC)cc1,-1.0,0.44,28.8*,0.7,·,-2.04
COc1cccc(C(=O)Nc2ccc3nc(N4CCOCC4)cc(C)c3c2)c1,-0.5,0.164,-0.5,4.1,-27.7,-1.32
COc1ccccc1C1CC(=O)Nc2cc3c(cc21)OCCO3 (stereo not drawn),-1.0,-0.0117,91.7*,-0.3,-0.8,0.0325
SMILES,S1P3 agonist,M1 ag,Jurkat viability,JNK3 blocker,S1P1 ag pot,M1 antag
O=C(CCCn1c(=S)[nH]c2ccccc2c1=O)NCc1ccco1,-0.8,-0.364,-7.4,18.9*,-3.0,-0.28
COC(=O)c1ccc(Cl)c(NS(=O)(=O)c2ccc3c(c2)OCCO3)c1,-0.2,0.0121,57.8*,3.7,24.7,-0.173
Cn1cc(CNC(=O)C2c3ccccc3Oc3ccccc32)cn1,-1.3,-0.868,-5.8,1.8,-4.7,2.26
COc1ccccc1-c1cc(C(=O)NCc2cccs2)no1,-0.2,-0.326,8.2,3.4,30.6,-0.188
Cc1onc(-c2c(F)cccc2Cl)c1C(=O)NCc1ccco1,-1.3,-0.121,4.8,3.2,-14.4,0.00225
Cc1[nH]nc2nc3c(c(OC(=O)c4ccccc4)c12)c(=O)n(C)c(=O)n3C,-0.8,-0.61,10.0,1.0,7.0,-0.555
Clc1ccc(Cn2ncc3c(N4CCCC4)ncnc32)cc1,-0.2,·,-1.9,3.9,-39.7,·
Cc1ccc(C)c(C(=O)COC(=O)c2ccc(Br)o2)c1,-1.1,-0.0211,-1.1,7.2,-17.1,2.16*
O=C1C2CC=C(Cl)CC2C(=O)N1CN(Cc1ccco1)CN1C(=O)C2CC=C(Cl)CC2C1=O (stereo not drawn),-0.6,-0.343,-1.1,9.5,-31.7,0.951
O=C1NC(c2ccccc2)C(C(=O)c2cccs2)C(O)(C(F)(F)F)N1 (stereo not drawn),-0.5,0.173,2.5,-2.7,11.8,0.911
CC(Oc1ccc(Cl)cc1Cl)c1nc(-c2ccccn2)no1 (stereo not drawn),·,-0.811,·,·,·,0.448
COc1ccccc1S(=O)(=O)Cc1ccc(C(=O)NCc2cccs2)o1,0.6,0.0257,-5.3,2.7,2.5,2.17*
CC(C)CCN(C(=O)CNC(=O)c1ccco1)C(C(=O)NC1CCCCC1)c1ccco1 (stereo not drawn),0.9,-0.502,-13.8,-1.1,-15.5,1.51
Clc1ccc2nc(N3CCNCC3)nc(-c3ccccc3)c2c1,18.4*,0.0967,·,-0.3,-49.5,-0.445
CCCOc1ccc(C(=O)CCN2CCCCC2)cc1,-1.5,0.258,0.3,-0.8,12.4,-2.05
CCOc1cc2[nH]c(=O)n(CC3CCC(C(=O)NC(C)CC)CC3)c(=O)c2cc1OCC (stereo not drawn),0.0,0.46,1.9,5.0,-6.8,1.08*
CC1=C(C(=O)OCC2CCCO2)C(c2ccc(C)o2)C2=C(CC(c3ccc(N(C)C)cc3)CC2=O)N1 (stereo not drawn),-0.6,5.57*,3.9,-4.4,18.3,-0.241
O=C1c2ccccc2C(=O)N1CCc1nc2ccccc2c(=O)n1CCCn1ccnc1,-1.2,1.37,-3.7,-0.2,-14.6,-0.042
C=C(C)Cn1c(CCCNC(=O)C(C)(C)C)nc2ccccc21,·,-0.0148,·,·,·,1.01
O=C(O)CCCNS(=O)(=O)c1ccc(Br)s1,0.1,2.47,-7.0,3.3,·,-0.0167
Cc1nc(SCC(=O)Nc2c(C)n(C)n(-c3ccccc3)c2=O)n[nH]1,0.3,-0.0324,-0.5,2.0,10.3,0.71
CCOC(=O)C1=C(C)Nc2ncnn2C1c1cc(Br)ccc1F (stereo not drawn),0.4,0.285,31.1,-0.5,-8.6,0.386
O=C(c1ccc(Cl)cc1)C1C2C(=O)N(c3ccccc3)C(=O)C2C2CCCN21 (stereo not drawn),-1.0,14.5*,-1.7,5.0,1.6,0.859
c1ccc(-c2n[nH]c3c2CCC3)cc1,0.9,0.361,0.4,18.0*,-12.5,-0.498
